This note sets out measurements from ChEMBL document CHEMBL4513216, “Probing the Open Global Health Chemical Diversity Library for Multistage-Active Starting Points for Next-Generation Antimalarials” (ACS Infect Dis, 2020).

The nature of the series: Toxicity liver stage against HepG2, at 10uM. It is filed as cell-based. Also on record: test concentration 10 uM, cell line HepG2-A16-CD81EGFP. Particulars: human, HepG2-A16-CD81EGFP cells; read-out: INHIBITION
In short, it runs like this: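 Uninfected HepG2-A16-CD81EGFP cells, 3 × 10^3 per well, 1536-well, plated on prespotted compound at 10 μM final, parasite-free screening media added to match infected plates; puromycin 10 μM positive, DMSO 0.5% negative; run in parallel with 48 h PbLuc assay at 37 °C, 5% CO2; viability by CellTiter-Glo luminescence, normalized to controls.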
On to `COc1c(CNCc2cccc(Cn3cncn3)c2)c(C)nn1C`, for which the cytotoxicity at 10 µM was -11.2%. For `COc1cc(N2CCOC(c3ccc(F)cc3)C2)ncn1` (stereo not drawn), the cytotoxicity at 10 µM is 15.3%. The value for `Cc1nc[nH]c1-c1nccn1-c1ccc(C(N)=O)c(N2CCCC2)c1` was 6.23%; that for `CC1CN(C)CCN1Cc1cccc(C(=O)N(C)C)c1` (stereo not drawn) was -0.192%; that for `NC(=O)c1ccc(N2CCCCC2)c(NC(=O)c2ccc(F)cc2F)c1` was -0.0472%. In the case of `CCNc1ncc(C(=O)NC2CCc3ccccc3C2)cn1` (stereo not drawn), the cytotoxicity at 10 µM turned out to be 82.6%.

In the case of `CCCc1cc(NCCC2CCCOC2)n2nccc2n1` (stereo not drawn), the cytotoxicity at 10 µM was found to be 3.63%. For the compound `Cc1occc1C(=O)Nc1ccc(C(=O)NC[C@H]2CCCN2)cc1`, the cytotoxicity at 10 µM was -10.6%. As for `COCCNC(=O)c1cc2c(s1)CCN2S(C)(=O)=O`, the cytotoxicity at 10 µM was -5.05%. In the case of `CC(=O)N1CCC1c1cc(N2CC(O)C2)nc(C)n1` (stereo not drawn), the cytotoxicity at 10 µM was 5.76%.

Take `O=C(CN1CCC(c2cc(=O)n3c(n2)CCCCC3)C1)N1CCCCC1` (stereo not drawn): the cytotoxicity at 10 µM was -22.8%. Consider `Cc1ccccc1CN1C[C@H]2CC[C@@H](C1)N(CC1CCC1)C2=O`, for which the cytotoxicity at 10 µM worked out at 4.86%. Next, `COc1cccn(CC(=O)N2CCCC3(CCCO3)CC2)c1=O` (stereo not drawn): 0.955%; `N#Cc1ccc(CN(CC(N)=O)Cc2cccc(F)c2)cc1`: -2.01%; `CN(C)C(=O)CCS(=O)(=O)Cc1cc(Cl)c2c(c1)OCO2`: -5.09%.

With `CCCOc1ccccc1CCCNc1ncnc2oc(C)nc12`, the cytotoxicity at 10 µM stood at 22.4%. In the case of `Cc1nc(CN(C)S(=O)(=O)c2ccccc2C(F)(F)F)no1`, the cytotoxicity at 10 µM was -3.03%. As for `Cc1nn(C)c(Oc2ccccc2)c1CNC1CCOc2ccccc21` (stereo not drawn), the cytotoxicity at 10 µM is 4.88%. The value for `CC(C#N)CN(C)Cc1c(Cl)ccc2cccnc12` (stereo not drawn) was -39%.

Regarding `Cc1cnc(CN(C)C2CCN(Cc3cnc(C)s3)C2)o1` (stereo not drawn), the cytotoxicity at 10 µM is -0.0499%. On to `CC1c2ncc(Cn3cccn3)n2CCN1Cc1ccccn1` (stereo not drawn), for which the cytotoxicity at 10 µM is -106%. Next, `CCCS(=O)(=O)NCC(O)c1c(Cl)cccc1Cl` (stereo not drawn): 7.52%; `Clc1ccc(C2(CNC3=NCCN3)CCCCC2)cc1`: 38.2%. Regarding `CNC(=O)CSC(C)c1ccc(Br)cc1` (stereo not drawn), the cytotoxicity at 10 µM is -5.71%. Regarding `CSc1ccc(CNCCS(=O)(=O)N2CCOCC2)cc1`, the cytotoxicity at 10 µM is 4.83%. Next, `O=C(CC1CCCN1S(=O)(=O)N1CCCCC1)c1cccs1` (stereo not drawn): 6.31%.

For `CC(=O)N1CCN(c2ccnc3c(F)cc(Br)cc23)CC1`, the cytotoxicity at 10 µM stood at 13.6%. Next, `O=C(C[S+]([O-])Cc1ccc(F)cc1)N1CCc2sccc2C1` (stereo not drawn): -3.86%; `c1ccc(OCc2ccncc2)c(CNC2CCc3ncnn3C2)c1` (stereo not drawn): -2.35%. Next, `CC(=O)N1CCCC(Cc2nccn2C)C1` (stereo not drawn): -5.52%; `CS(=O)(=O)NCc1ccc(C(=O)NCc2ccc3c(c2)CCC3)o1`: -5.61%; `NC(=O)COc1ccc(CNCc2cc(F)ccc2F)cc1`: 18.5%.

For the compound `COC(=O)c1ccc(N2CCN(C(=O)CC(F)(F)F)C(C)C2)cc1` (stereo not drawn), the cytotoxicity at 10 µM is 4.42%. The value for `Cc1nccn1-c1ccc(NC(=O)C2CCCN2CC2CC2)cc1` (stereo not drawn) was -14%; that for `CC(=O)N[C@H]1CCO[C@@H](c2cccc(NC(=O)c3cccc(F)c3)c2)C1` was 8.75%; that for `CCOC1CC2(CCN(C(=O)Cc3ccccn3)CC2)C1` was -90.9%.

Consider `CC(C(=O)O)n1nc(C(F)(F)F)c(Br)c1C1CC1` (stereo not drawn), for which the cytotoxicity at 10 µM turned out to be 10.3%. The value for `COc1ccc2c(CN3CCCN(Cc4ccncc4)CC3)n[nH]c2c1` was -4.32%; that for `Cc1nc(NC(=O)N(C)Cc2ccoc2)nn1C` was -6.03%; that for `Cc1nc(C)c(S(=O)(=O)NC(=O)c2ccsc2)s1` was -6.85%. The value for `O=C(c1ccncc1)N1CCCC(c2cc(C(F)F)n3ncnc3n2)C1` (stereo not drawn) was -4.45%; that for `COc1ccc(C(=O)N2CC(c3ccncc3)C2)c(OC)c1OC` was -1.86%. On to `CCCNC(=O)c1cc(-c2ccn(C(C)C)n2)n2ccccc12`, for which the cytotoxicity at 10 µM is 1.92%. For the compound `Cc1ccc(N2CCO[C@H]3CN(Cc4ccc(F)cc4)C[C@H]32)nn1`, the cytotoxicity at 10 µM was -88.6%. Next, `CCc1nc(NCc2ccccn2)c2c(n1)c(C)nn2C`: 8.92%. `CC(C)NC(=O)Nc1ccccc1CN1CCOCC1`: the cytotoxicity at 10 µM is 4.89%.

As to `O=C(O)CNc1cc(-c2cc(C3CC3)ncn2)c2cc[nH]c2n1`, the cytotoxicity at 10 µM turned out to be 7.69%. The value for `Cc1[nH]c(-c2ccccc2)nc1C(=O)N1CC[C@H](CO)[C@@H](O)C1` was 76.5%; that for `O=C(NCCCN1CCC(OC2CCCCC2)CC1)C1CCCC1` was 2.24%; that for `O=C1OC2(CCNCC2)CN1CC(=O)N1CCC1c1cccs1` (stereo not drawn) was 4.35%. Turning to `COc1ccc(OCc2cc(C(=O)N3CCSCC3)n[nH]2)c(Cl)c1`, the cytotoxicity at 10 µM is -7.51%.

Take `COc1ccc(Cl)cc1-n1cnc(CCNC(C)=O)c1`: the cytotoxicity at 10 µM came to 2.29%. Next, `Cc1ccc(C)c(OCc2cc(C(=O)N(C)CC(O)CO)no2)c1` (stereo not drawn): 2.55%; `O=S1(=O)C[C@@H]2[C@H](C1)N(Cc1ncc[nH]1)CCN2CC1CC1`: -7.18%; `O=C(NCc1ccccc1F)N1CCCCC1C1OCCO1` (stereo not drawn): 2.01%. The value for `CN(Cc1cccc(C(N)=O)c1)c1ncc(C#N)cc1Cl` was 8.36%. Next, `O=C(CCn1c(C(F)(F)F)cc2cccnc21)N1CCCC1`: -21.5%; `CCN1CC2(CCN(CC3CCCO3)CC2)OC1=O` (stereo not drawn): -4.78%. `CCCc1ccc(CN2CCC3(CCC(=O)N(CCCOC)C3)CC2)o1`: the cytotoxicity at 10 µM is -1.53%.

For the compound `Cc1sc(-c2ccco2)nc1C(=O)N(CC1CCOC1)C1CC1` (stereo not drawn), the cytotoxicity at 10 µM is 0.714%.

Regarding `Cc1nn(C)c(C)c1CNCc1ccnc(N2CCOCC2)c1`, the cytotoxicity at 10 µM was found to be 0.626%. Next, `CC1(Cc2ccccn2)NCCc2[nH]cnc21` (stereo not drawn): -5.18%; `Cc1ncccc1CNCC1CCCN1c1cccnn1` (stereo not drawn): -14.2%; `O=C(Nc1ccc(-c2csnn2)cc1)N1CC[C@H](O)C1`: -4.62%. Next, `COC1CN(C(=O)CC(C)C)CCC(=O)N(C)c2ccccc21` (stereo not drawn): -2.72%; `CO[C@@H]1CC[C@@H](N(C)C(=O)c2cn3cc(C)ccc3n2)[C@H]1O`: 0.91%.

Regarding `O=S(=O)(c1cc(F)ccc1F)n1cc(Cl)cn1`, the cytotoxicity at 10 µM came out at 4.52%. As for `CNc1nc2c(c(C(=O)N3CCCC3)n1)CN(Cc1ccco1)CC2`, the cytotoxicity at 10 µM is -113%. Next, `COc1ccc(/C=C/CN2CCC3(CC2)CN(C)C(=O)O3)cc1`: -2.11%. The value for `Cc1nn(C)c(C)c1C(=O)NCc1cccnc1OC1CCCC1` was -0.171%; that for `CCn1ccnc1CN1CCCN(C(=O)c2ccsc2)CC1` was -6.63%; that for `CNC(=O)C(C)(C)NC(=O)c1cc(OCC2CCC2)cc(C(=O)OC)c1` was -8.97%. As to `CN(C)C(=O)CN1CCN(c2cc(N3CCCC3CO)ncn2)CC1` (stereo not drawn), the cytotoxicity at 10 µM was -1.49%. The value for `O=C(NCCCc1nc(=O)[nH][nH]1)Nc1ccc(Cl)cc1` was -54.9%. On to `CC(C)NC(=O)C1(Cc2ccccc2-c2cncnc2)CCCNC1` (stereo not drawn), for which the cytotoxicity at 10 µM came out at 3.67%. Turning to `CO[C@H]1CN(Cc2ccccc2F)C[C@@]12CCCO2`, the cytotoxicity at 10 µM is -8.19%.

Regarding `Cc1ccnc(C2(C)CCCN2S(=O)(=O)c2ccccc2)n1` (stereo not drawn), the cytotoxicity at 10 µM stood at 0.435%.

Consider `CC(C)CC(O)C1CCN(C(=O)c2coc(CN3CCOCC3)c2)CC1` (stereo not drawn), for which the cytotoxicity at 10 µM was -7.27%. For `OCC1CCC2(CC1)CN(Cc1ccccn1)Cc1ccccc1O2` (stereo not drawn), the cytotoxicity at 10 µM came out at 5.35%.

For the compound `O=C(c1cc[nH]n1)N1CCCC(c2cc(C(F)(F)F)[nH]n2)C1` (stereo not drawn), the cytotoxicity at 10 µM is -6.97%. For `Cc1cnc(N2C[C@@H]3C[C@H](C(=O)N(C)C)[C@H](C2)O3)nc1`, the cytotoxicity at 10 µM is -2.47%. Consider `NCC1(c2cccc(Br)c2)CCOCC1`, for which the cytotoxicity at 10 µM was -8.45%. Next, `O=C(CNc1cccc(CC(F)(F)F)c1)NCc1ccco1`: -46.3%. For the compound `COc1ccccc1[C@@H]1CN(C(=O)c2csc(C)n2)C[C@H]1C(=O)O`, the cytotoxicity at 10 µM amounted to 4.98%. Consider `Cn1ccc(CN2CCC3(CC2)CC(Nc2ccccn2)CO3)n1` (stereo not drawn), for which the cytotoxicity at 10 µM was -1.19%. Next, `Cc1cc(NC(=O)CN(C)C2CCCN(c3cccnn3)C2)on1` (stereo not drawn): -5.93%; `COCC1(C(=O)N[C@H]2CN(c3ccnc(C)c3)C[C@@H]2C2CC2)CCC1`: -160%.

Consider `Cc1nc(N2CCN(C(=O)NCc3cscn3)CC2)sc1C`, for which the cytotoxicity at 10 µM was -11.3%.

Turning to `CC(=O)c1cccc(NC(=O)CCn2nc(-c3cccs3)oc2=O)c1`, the cytotoxicity at 10 µM was -4.47%.

Regarding `CN(CCc1ccccn1)C(=O)c1ccccc1F`, the cytotoxicity at 10 µM was -10.5%. Next, `CC(C)N1[C@H](Cn2cncn2)C[C@@H]2CN(c3ncccn3)CC[C@@H]21`: 3.17%; `Cc1c(C(=O)N2CC(C)(C)C2(C)C)nnn1-c1cccc2cnccc12`: 9.68%. Regarding `COc1ccc(OC2CCN(C(=O)CCc3nc(Cl)n[nH]3)CC2)cc1`, the cytotoxicity at 10 µM was 4.47%. The value for `CC(=O)NC1CCCN(C(=O)NCc2ccc(-n3cccn3)cc2)C1` (stereo not drawn) was -11.8%; that for `CCCc1noc(CN2CCOCC2C)n1` (stereo not drawn) was 6.3%; that for `Cc1nc2c(cc1C(=O)O)CCN(Cc1ccsc1)CC2` was 9.62%. With `COc1ccc(CN2CCC3(CCCNC3)C2)cc1Cn1cccn1` (stereo not drawn), the cytotoxicity at 10 µM was -10.1%. The value for `CN(C(=O)CN1CCCC1c1cnn(C)c1)C(C)(C)C#N` (stereo not drawn) was -1.37%.
